Results: ChEMBL document CHEMBL1828499, “Design and synthesis of inhibitors of noroviruses by scaffold hopping” (Bioorg Med Chem, 2011)

How the values were obtained:
[1] = test system: Norovirus; test: Antiviral activity against Norovirus infected in human HG23 cells assessed as inhibition of viral replication after 24 hrs by qRT-PCR; format: functional; details: HG23, 24 h, read-out: ED50 (the source's name)
In short: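 HG23 cells (harbouring NV replicon), one day old and 80–90% confluent, exposed to each compound over 0 (mock-DMSO) to 20 μM. NV genome levels measured by qRT-PCR; ED50 for genome level taken at 24 hr post-treatment.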

[2] = Cytotoxicity against human HG23 cells after 48 hrs; format: cell-based; details: read-out: TD50
In short: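 HG23 cells (Norwalk virus replicon-harboring) exposed to each compound at 0 (mock-DMSO) to 320 μM for 48 hr; viability read with a cell cytotoxicity assay kit; median toxic dose (TD50) calculated.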

Compound	EC50 [1] [µM]	CC50 at 48 h [2] [µM]
O=C1NCCCN1Cc1cccc(Oc2ccccc2)c1	> 20	–
CCCCc1cn(Cc2cccc(Oc3ccccc3)c2)nn1	6	40
c1ccc(Oc2cccc(Cn3ccnn3)c2)cc1	10	100
Cn1nnc(Cc2cccc(Oc3ccccc3)c2)n1	> 20	–
O=C1NCCN1Cc1cccc(Oc2ccccc2)c1	8	95
c1ccc(Oc2cccc(Cn3ccnc3)c2)cc1	8	35
c1ccc(Oc2cccc(Cc3nn[nH]n3)c2)cc1	> 20	–
O=C(O)CCCc1cn(Cc2cccc(Oc3ccccc3)c2)nn1	> 20	–
CC(C)(C)OC(=O)CN1CCN(Cc2cccc(Oc3ccccc3)c2)C1=O	12	55
C[Si](C)(C)c1cn(Cc2cccc(Oc3ccccc3)c2)nn1	7	30
CC(C)(O)c1cn(Cc2cccc(Oc3ccccc3)c2)nn1	> 20	–
O=C1N(CCN2CCOCC2)CCN1Cc1cccc(Oc2ccccc2)c1	16	120
O=S1(=O)NCCCN1Cc1cccc(Oc2ccccc2)c1	> 20	–
O=C1N(CCN2CCN(CCN3CCN(Cc4cccc(Oc5ccccc5)c4)C3=O)CC2)CCN1Cc1cccc(Oc2ccccc2)c1	0.5	2.5
O=C(O)CN1CCN(Cc2cccc(Oc3ccccc3)c2)C1=O	> 20	–
O=C1CN(Cc2cccc(Oc3ccccc3)c2)S(=O)(=O)N1	> 20	–
